{
  "source": "paper PMC6982535",
  "about": "(Science (New York, N.Y.), 2019)",
  "key": {"TREK-1": {"target": "T1, TREK-1 (Homo sapiens, UniProt O95069)", "T1 sequence (O95069 1-426)": "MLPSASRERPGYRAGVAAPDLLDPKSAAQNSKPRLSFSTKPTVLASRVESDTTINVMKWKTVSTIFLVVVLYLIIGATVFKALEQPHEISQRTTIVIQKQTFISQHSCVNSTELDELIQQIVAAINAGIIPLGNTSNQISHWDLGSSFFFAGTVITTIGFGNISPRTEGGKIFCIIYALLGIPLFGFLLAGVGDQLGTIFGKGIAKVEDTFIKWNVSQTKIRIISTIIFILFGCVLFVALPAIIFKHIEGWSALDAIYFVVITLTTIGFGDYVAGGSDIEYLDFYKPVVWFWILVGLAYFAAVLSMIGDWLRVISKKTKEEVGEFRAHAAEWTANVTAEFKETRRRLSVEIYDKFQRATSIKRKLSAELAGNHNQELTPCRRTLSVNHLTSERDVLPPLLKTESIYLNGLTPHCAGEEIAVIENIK", "assay": "TREK-1 channel currents in inside-out patches", "assay_type": "cell-based", "conditions": "inside-out patches; result in words", "how_it_was_run": "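TREK-1 currents were recorded in inside-out patches from Xenopus oocytes and evoked by voltage ramps. Currents were read at +40 mV. Concentration-response curves were obtained with and without 5 μM THexA (tetrahexylammonium). THexA inhibition of basal current was quantified separately. n ≥ 8.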"}, "hERG": {"target": "hERG (Homo sapiens, UniProt Q12809)", "sequence (Q12809 whole entry)": "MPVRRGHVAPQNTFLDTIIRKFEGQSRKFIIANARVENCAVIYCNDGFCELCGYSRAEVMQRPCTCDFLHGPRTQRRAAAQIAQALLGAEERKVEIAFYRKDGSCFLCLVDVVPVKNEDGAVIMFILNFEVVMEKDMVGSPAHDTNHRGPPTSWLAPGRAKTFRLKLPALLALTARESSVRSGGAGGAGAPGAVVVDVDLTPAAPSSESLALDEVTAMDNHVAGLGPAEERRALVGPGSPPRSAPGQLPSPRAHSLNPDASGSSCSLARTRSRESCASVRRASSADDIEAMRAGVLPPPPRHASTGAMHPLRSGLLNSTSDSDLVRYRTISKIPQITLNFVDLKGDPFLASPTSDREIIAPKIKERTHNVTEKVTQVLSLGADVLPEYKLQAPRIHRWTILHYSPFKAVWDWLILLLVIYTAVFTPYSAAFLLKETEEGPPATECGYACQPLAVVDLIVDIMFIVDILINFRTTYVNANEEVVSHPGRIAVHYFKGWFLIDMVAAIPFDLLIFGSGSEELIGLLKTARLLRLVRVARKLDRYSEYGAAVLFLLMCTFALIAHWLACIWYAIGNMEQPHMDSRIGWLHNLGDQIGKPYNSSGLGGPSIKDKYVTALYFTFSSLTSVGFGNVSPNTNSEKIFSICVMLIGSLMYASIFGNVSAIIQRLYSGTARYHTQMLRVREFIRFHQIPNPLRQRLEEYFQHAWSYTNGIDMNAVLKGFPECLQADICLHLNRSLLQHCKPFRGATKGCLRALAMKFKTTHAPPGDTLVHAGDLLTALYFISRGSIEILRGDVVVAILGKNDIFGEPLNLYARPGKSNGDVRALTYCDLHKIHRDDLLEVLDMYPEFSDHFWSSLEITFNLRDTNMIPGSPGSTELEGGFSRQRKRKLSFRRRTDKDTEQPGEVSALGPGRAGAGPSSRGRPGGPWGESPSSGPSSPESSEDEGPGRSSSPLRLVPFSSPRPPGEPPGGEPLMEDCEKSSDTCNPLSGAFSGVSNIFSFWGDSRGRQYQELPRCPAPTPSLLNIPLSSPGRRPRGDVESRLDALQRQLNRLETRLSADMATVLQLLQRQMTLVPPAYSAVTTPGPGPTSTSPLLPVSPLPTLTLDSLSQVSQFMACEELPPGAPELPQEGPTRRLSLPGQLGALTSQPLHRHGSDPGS", "assay": "hERG channel currents in inside-out patches", "assay_type": "cell-based", "conditions": "inside-out patches; result in words"}, "TRAAK": {"target": "T2, TRAAK (Homo sapiens, UniProt Q9NYG8)", "T2 sequence (Q9NYG8 1-393)": "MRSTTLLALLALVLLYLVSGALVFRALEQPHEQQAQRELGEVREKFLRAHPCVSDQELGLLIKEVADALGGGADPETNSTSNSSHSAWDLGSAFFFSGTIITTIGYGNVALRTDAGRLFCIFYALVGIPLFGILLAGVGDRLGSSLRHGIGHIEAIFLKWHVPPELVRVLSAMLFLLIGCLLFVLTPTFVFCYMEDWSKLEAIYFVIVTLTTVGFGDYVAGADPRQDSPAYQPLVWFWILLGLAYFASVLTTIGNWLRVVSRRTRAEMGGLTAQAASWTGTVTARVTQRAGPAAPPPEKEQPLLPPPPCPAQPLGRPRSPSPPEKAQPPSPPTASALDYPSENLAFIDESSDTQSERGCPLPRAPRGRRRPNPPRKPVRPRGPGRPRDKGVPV", "assay": "Extended screening of K2P channels with BL-1249: TRAAK", "assay_type": "cell-based", "conditions": "result in words"}, "TALK-1": {"target": "T3, TALK-1 (Homo sapiens, UniProt Q96T55)", "T3 sequence (Q96T55 1-309)": "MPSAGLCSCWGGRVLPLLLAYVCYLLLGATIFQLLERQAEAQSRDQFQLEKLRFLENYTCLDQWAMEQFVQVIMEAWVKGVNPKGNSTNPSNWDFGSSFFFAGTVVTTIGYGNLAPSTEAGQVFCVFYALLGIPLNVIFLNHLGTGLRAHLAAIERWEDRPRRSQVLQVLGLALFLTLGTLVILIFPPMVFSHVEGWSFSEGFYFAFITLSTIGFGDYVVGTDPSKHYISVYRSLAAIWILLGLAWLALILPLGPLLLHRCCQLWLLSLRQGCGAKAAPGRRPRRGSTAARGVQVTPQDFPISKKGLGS", "assay": "Extended screening of K2P channels with BL-1249: TALK-1", "assay_type": "cell-based", "conditions": "result in words"}, "TALK-2": {"target": "T4, TALK-2 (Homo sapiens, UniProt Q96T54)", "T4 sequence (Q96T54 1-332)": "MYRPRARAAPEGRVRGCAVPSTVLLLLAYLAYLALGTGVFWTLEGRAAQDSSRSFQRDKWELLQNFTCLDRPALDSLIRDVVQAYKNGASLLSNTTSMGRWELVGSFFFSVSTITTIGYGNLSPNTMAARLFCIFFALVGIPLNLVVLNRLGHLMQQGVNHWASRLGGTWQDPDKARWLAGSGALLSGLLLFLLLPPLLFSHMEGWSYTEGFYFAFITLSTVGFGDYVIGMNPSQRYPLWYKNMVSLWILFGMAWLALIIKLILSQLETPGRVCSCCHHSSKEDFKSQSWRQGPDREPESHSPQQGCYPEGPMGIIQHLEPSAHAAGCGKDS", "assay": "TALK-2 currents in inside-out patches", "assay_type": "cell-based", "conditions": "result in words", "how_it_was_run": "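TALK-2 currents were recorded in inside-out patches from Xenopus oocytes. Fold activation was measured with 50 μM test compound or 1 mM 2-APB, applied at several intracellular pH values.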"}, "THIK-1": {"target": "T5, THIK-1 (Homo sapiens, UniProt Q9HB14)", "T5 sequence (Q9HB14 1-408)": "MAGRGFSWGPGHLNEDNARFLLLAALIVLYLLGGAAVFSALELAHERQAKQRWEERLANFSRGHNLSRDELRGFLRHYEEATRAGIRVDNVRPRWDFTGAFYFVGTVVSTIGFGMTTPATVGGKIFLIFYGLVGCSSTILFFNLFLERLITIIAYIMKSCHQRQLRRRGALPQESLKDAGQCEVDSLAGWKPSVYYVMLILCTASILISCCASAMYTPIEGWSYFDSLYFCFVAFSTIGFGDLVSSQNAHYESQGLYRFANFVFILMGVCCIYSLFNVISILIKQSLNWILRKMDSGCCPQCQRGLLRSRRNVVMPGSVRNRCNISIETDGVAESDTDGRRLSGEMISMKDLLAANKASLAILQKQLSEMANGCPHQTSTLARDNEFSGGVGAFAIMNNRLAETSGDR", "assay": "Extended screening of K2P channels with BL-1249: THIK-1", "assay_type": "cell-based", "conditions": "result in words"}, "Kv1.1": {"target": "Kv1.1 (Homo sapiens, UniProt Q09470)", "sequence (Q09470 whole entry)": "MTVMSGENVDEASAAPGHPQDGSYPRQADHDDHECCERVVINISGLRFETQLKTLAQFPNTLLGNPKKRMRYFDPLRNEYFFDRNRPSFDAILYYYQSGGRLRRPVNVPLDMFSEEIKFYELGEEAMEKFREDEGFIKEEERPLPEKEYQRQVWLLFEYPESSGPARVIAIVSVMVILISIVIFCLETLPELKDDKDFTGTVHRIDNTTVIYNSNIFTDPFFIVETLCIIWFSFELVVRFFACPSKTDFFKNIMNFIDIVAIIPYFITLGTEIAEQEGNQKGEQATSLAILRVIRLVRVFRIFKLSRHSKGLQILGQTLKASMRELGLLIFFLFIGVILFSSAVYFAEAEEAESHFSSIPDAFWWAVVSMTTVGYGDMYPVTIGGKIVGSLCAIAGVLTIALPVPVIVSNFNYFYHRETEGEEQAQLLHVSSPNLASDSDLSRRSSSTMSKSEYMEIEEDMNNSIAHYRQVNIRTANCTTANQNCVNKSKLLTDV", "assay": "BL-1249 on helix bundle-crossing gated channel Kv1.1", "assay_type": "cell-based", "conditions": "result in words"}, "Kv1.5": {"target": "Kv1.5 (Homo sapiens, UniProt P22460)", "sequence (P22460 whole entry)": "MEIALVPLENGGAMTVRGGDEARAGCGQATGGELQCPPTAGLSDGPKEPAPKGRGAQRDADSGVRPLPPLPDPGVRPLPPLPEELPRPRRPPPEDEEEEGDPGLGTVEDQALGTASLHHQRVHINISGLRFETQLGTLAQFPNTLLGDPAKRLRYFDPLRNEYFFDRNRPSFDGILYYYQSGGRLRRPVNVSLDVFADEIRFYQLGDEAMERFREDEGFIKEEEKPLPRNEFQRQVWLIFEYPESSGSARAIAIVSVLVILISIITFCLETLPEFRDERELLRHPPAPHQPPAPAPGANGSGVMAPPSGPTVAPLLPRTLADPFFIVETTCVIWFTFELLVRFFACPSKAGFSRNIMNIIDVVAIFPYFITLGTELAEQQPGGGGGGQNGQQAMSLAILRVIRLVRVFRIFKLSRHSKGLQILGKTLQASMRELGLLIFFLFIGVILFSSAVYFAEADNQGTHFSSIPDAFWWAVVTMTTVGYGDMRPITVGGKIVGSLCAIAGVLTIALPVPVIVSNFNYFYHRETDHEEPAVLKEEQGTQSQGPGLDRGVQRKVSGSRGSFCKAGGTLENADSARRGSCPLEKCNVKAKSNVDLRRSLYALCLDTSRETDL", "assay": "BL-1249 on helix bundle-crossing gated channel Kv1.5", "assay_type": "cell-based", "conditions": "result in words"}, "Kir1.1": {"target": "T6, Kir1.1 (Homo sapiens, UniProt P48048)", "T6 sequence (P48048 1-391)": "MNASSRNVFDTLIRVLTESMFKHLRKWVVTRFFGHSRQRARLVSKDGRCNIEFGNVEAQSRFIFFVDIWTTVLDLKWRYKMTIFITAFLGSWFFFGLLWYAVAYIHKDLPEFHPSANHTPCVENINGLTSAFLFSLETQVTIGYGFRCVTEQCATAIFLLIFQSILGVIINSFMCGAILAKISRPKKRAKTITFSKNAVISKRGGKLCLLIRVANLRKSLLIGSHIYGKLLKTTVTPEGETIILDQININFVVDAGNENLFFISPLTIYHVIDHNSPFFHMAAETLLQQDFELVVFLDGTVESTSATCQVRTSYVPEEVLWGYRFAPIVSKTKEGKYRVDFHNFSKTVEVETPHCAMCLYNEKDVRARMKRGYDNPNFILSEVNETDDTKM", "assay": "BL-1249 on helix bundle-crossing gated channel Kir1.1", "assay_type": "cell-based", "conditions": "result in words"}, "[1]": {"conditions": "acidic tetrazole ring; no reference given; cited from earlier work"}},
  "data": [
    {"smiles": "c1ccc(-c2nn[nH]n2)c(Nc2cccc3c2CCCC3)c1", "note": "[BL-1249]", "values": [
      {"measurement": "opening / activation of TREK-1 channels", "setting": "TREK-1", "result": "equal efficiency in opening"},
      {"measurement": "opening / activation of hERG channels", "setting": "hERG", "result": "equal efficiency in opening"},
      {"measurement": "activation of TRAAK", "setting": "TRAAK", "result": "potent activation"},
      {"measurement": "activation of TALK-1", "setting": "TALK-1", "result": "potent activation"},
      {"measurement": "activation of TALK-2", "setting": "TALK-2; extended screening", "result": "potent activation"},
      {"measurement": "pH dependence of TALK-2 activation", "setting": "TALK-2; lowering pHi to 5, 50 μM BL-1249 or 1 mM 2-APB", "result": "potency dropped strongly"},
      {"measurement": "activation of THIK-1", "setting": "THIK-1", "result": "potent activation"},
      {"measurement": "activation of Kv1.1", "setting": "Kv1.1", "result": "not activated"},
      {"measurement": "activation of Kv1.5", "setting": "Kv1.5", "result": "not activated"},
      {"measurement": "activation of Kir1.1", "setting": "Kir1.1", "result": "not activated"},
      {"measurement": "pKa", "setting": "[1]", "result": "around 5"}
    ]}
  ]
}
